ChEMBL document CHEMBL1156101, “Discovery and optimization of potent and selective triazolopyridazine series of c-Met inhibitors” (Bioorg Med Chem Lett, 2009)
pIC50, pKi: −log10 of the molar value. One block for each compound: values may come before it.

Assays:
[1] = target: Hepatocyte growth factor receptor (Homo sapiens, UniProt P08581); test: Inhibition of c-Met by HTRF assay
Cytochrome P450 3A4 [2] = target: T1, Cytochrome P450 3A4 (Homo sapiens, UniProt P08684); test: Inhibition of human CYP3A4; format: ADME
Cytochrome P450 3A4 [3] = target: T1, Cytochrome P450 3A4; test: Inhibition of human CYP3A4 in human liver microsomes preincubated with NADPH; format: ADME, Microsome
CYP3A4 = CYP3A4 (Homo sapiens, UniProt P08684); test: Selective ratio of human CYP3A4 IC50 to human CYP3A4 IC50 with pre-incubation; format: ADME; conditions: read-out: Ratio IC50
[4] = Intrinsic clearance in rat liver microsomes; format: ADME, Microsome
Outline: (§1)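 Intrinsic clearance was measured in vitro in rat, mouse and human liver microsomes.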

[5] = Intrinsic clearance in mouse liver microsomes; format: ADME, Microsome; outline: as §1
[6] = Intrinsic clearance in human liver microsomes; format: ADME, Microsome; outline: as §1
[7] = Plasma protein binding in rat at 5 ug/ml; format: ADME, cell-free; conditions: read-out: PPB (converted)
Outline: (§2)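 Plasma protein binding was measured by equilibrium dialysis at 5 µg/mL.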

[8] = Plasma protein binding in mouse at 5 ug/ml; format: ADME, cell-free; conditions: read-out: PPB (converted); outline: as §2
[9] = Clearance in Sprague-Dawley rat at 0.25 mg/kg, iv in DMSO vehicle; format: ADME, organism-based; parameters: dose 0.25 mg/kg, route intravenous; conditions: in vivo
Outline: (§3)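 Male Sprague-Dawley rats, n=3. Intravenous dosing at 0.25 mg/kg in DMSO or in 20% hydroxypropyl beta-cyclodextrin in water pH 3.5 w/MSA. Oral dosing at 2 mg/kg in 2% HMPC, 1% Tween in water pH 2.2 w/HCl.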

[10] = Volume of distribution at steady state in Sprague-Dawley rat at 0.25 mg/kg, iv in DMSO vehicle; format: ADME, organism-based; parameters: dose 0.25 mg/kg, route intravenous; conditions: in vivo, read-out: Vdss; outline: as §3
[11] = Half life in Sprague-Dawley rat at 0.25 mg/kg, iv in DMSO vehicle; format: ADME, organism-based; parameters: dose 0.25 mg/kg, route intravenous; conditions: in vivo; outline: as §3
[12] = AUC (0 to infinity) in Sprague-Dawley rat at 2 mg/kg, po; format: ADME, organism-based; parameters: time infinity, dose 2 mg/kg, route oral; conditions: plasma; outline: as §3
[13] = Oral bioavailability in Sprague-Dawley rat at 2 mg/kg; format: ADME, organism-based; conditions: in vivo; outline: as §3
[14] = target: Voltage-gated inwardly rectifying potassium channel KCNH2 (Homo sapiens, UniProt Q12809); test: Inhibition of human ERG
Homo sapiens = species: Homo sapiens; test: Plasma protein binding in human at 5 ug/ml; conditions: read-out: PPB (converted)
[15] = AUC (0 to 24 hrs) in mouse at ED50, po; format: ADME, organism-based; parameters: time < 24 hr, route oral; conditions: plasma
Outline: (§4)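 NIH3T3 cells transfected with human TPR-Met, implanted as xenograft in mice. Dosing by oral gavage once daily at 3, 10, 30 and 100 mg/kg for 22 days, starting 24 h after tumor cell implantation. Vehicle: 2% HMPC, 1% Tween in water pH 2.2 w/MSA. Tumor growth and body weight followed; n = 12 per group, mean ± standard error. AUC(0-24) taken at ED50 and ED90.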

[16] = AUC (0 to 24 hrs) in mouse at ED90, po; format: ADME, organism-based; parameters: time < 24 hr, route oral; conditions: plasma; outline: as §4
[17] = Clearance in Sprague-Dawley rat at 0.25 mg/kg, iv in 20% hydroxypropyl beta-cyclodextrin in water pH 3.5 w/MSA vehicle; format: ADME, organism-based; parameters: dose 0.25 mg/kg, route intravenous; conditions: in vivo
Outline: (§5)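 Male Sprague-Dawley rats, n=3, dosed intravenously at 0.25 mg/kg in 20% hydroxypropyl beta-cyclodextrin in water (pH 3.5, adjusted with MSA). In the same study, a separate oral arm used 2 mg/kg in 2% HMPC/1% Tween in water (pH 2.2, HCl) to derive bioavailability.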

[18] = Volume of distribution at steady state in Sprague-Dawley rat at 0.25 mg/kg, iv in 20% hydroxypropyl beta-cyclodextrin in water pH 3.5 w/MSA vehicle; format: ADME, organism-based; parameters: dose 0.25 mg/kg, route intravenous; conditions: in vivo, read-out: Vdss; outline: as §3
[19] = Half life in Sprague-Dawley rat at 0.25 mg/kg, iv in 20% hydroxypropyl beta-cyclodextrin in water pH 3.5 w/MSA vehicle; format: ADME, organism-based; parameters: dose 0.25 mg/kg, route intravenous; conditions: in vivo; outline: as §5
Heart = test: Cardiotoxicity in rabbit heart assessed as electrocardiographic parameters up to 3 uM; format: toxicity, tissue-based, Oryctolagus cuniculus
Mus musculus [20] = species: Mus musculus; test: Inhibition of HGF-induced c-Met phosphorylation in BALB/c mouse liver after 6 hrs by electrochemiluminescent assay; format: functional
Outline: (§6)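 Mice were given 30 mg/kg by oral gavage in 2% HMPC, 1% Tween in water pH 2.2 w/MSA, then challenged with HGF. HGF-induced c-Met phosphorylation in liver was quantified at several time points. Plasma and liver drug levels were measured alongside. n = 3, mean ± standard deviation.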

Mus musculus [21] = species: Mus musculus; test: Inhibition of HGF-induced c-Met phosphorylation in BALB/c mouse plasma after 6 hrs by electrochemiluminescent assay; format: functional; outline: as §6
Mus musculus [22] = test: Inhibition of HGF-induced c-Met phosphorylation in BALB/c mouse liver at 30 mg/kg, po after 12 hrs by electrochemiluminescent assay; format: functional; outline: as §6
NIH3T3 = test: Antitumor activity against TPR-Met expressing NIH/3T3 xenografted in mouse dosed po over 22 days q.d; format: functional; conditions: 528 h; outline: as §4
Mus musculus [23] = test: Toxicity in mouse xenografted with TPR-Met expressing NIH/3T3 up to 100 mg/kg, po over 22 days q.d; format: organism-based, NIH3T3; parameters: dose 100 mg/kg, route oral; conditions: in vivo, 528 h; outline: as §4

pIC50 [1]: 5.86
pIC50 (Cytochrome P450 3A4 [2]): < 4.30
pIC50 (Cytochrome P450 3A4 [3]): 4.30
Structure (SMILES): COc1ccc2c(NCc3nnc4ccc(-c5ccccc5)nn34)ccnc2c1
IC50 shift (CYP3A4): > 1

pIC50 (Cytochrome P450 3A4 [2]): < 4.30
pIC50 (Cytochrome P450 3A4 [3]): 4.54
microsomal CLint [4]: 53 µL/min/mg
microsomal CLint [5]: 49 µL/min/mg
microsomal CLint [6]: 47 µL/min/mg
fraction unbound at 5 ug/ml [7]: 0.002
fraction unbound at 5 ug/ml [8]: 0.023
clearance [9]: 0.717 mL/min/kg
Vd [10]: 0.201 L/kg
half-life [11]: 3.84 h
AUC(0-inf) [12]: 31100 ng·h/mL
bioavailability [13]: 62%
fraction unbound at 5 ug/ml (Homo sapiens): 0.008
Structure (SMILES): COc1cnc2c(NCc3nnc4ccc(-c5cc(F)cc(F)c5)nn34)ccnc2c1
pKi [14]: 6.70

pIC50 [1]: < 5.18
pIC50 (Cytochrome P450 3A4 [2]): 5.35
pIC50 (Cytochrome P450 3A4 [3]): 5.15
Structure (SMILES): COc1ccc2c(SCc3nnc4ccc(-c5ccccc5)nn34)ccnc2c1
IC50 shift (CYP3A4): 0.64

pIC50 (Cytochrome P450 3A4 [2]): < 4.30
pIC50 (Cytochrome P450 3A4 [3]): 5.04
Structure (SMILES): COc1cnc2c(NCc3nnc4ccc(-c5ccc(F)c(F)c5)nn34)ccnc2c1

AUC(0-t) at 24 h [15]: 0.43 µM·h
AUC(0-t) at 24 h [16]: 4.7 µM·h
pIC50 (Cytochrome P450 3A4 [2]): < 4.30
pIC50 (Cytochrome P450 3A4 [3]): 4.59
microsomal CLint [4]: 59 µL/min/mg
microsomal CLint [5]: 60 µL/min/mg
microsomal CLint [6]: 24 µL/min/mg
fraction unbound at 5 ug/ml [7]: 0.007
clearance [17]: 3.08 mL/min/kg
Vd [18]: 0.303 L/kg
half-life [19]: 1.76 h
AUC(0-inf) [12]: 3500 ng·h/mL
bioavailability [13]: 30.5%
EC90 (Mus musculus [20]): 1.8 µM
EC90 (Mus musculus [21]): 0.136 µM
fraction unbound at 5 ug/ml (Homo sapiens): 0.025
Structure (SMILES): COc1cnc2c(NCc3nnc4ccc(-c5cc(C)ns5)nn34)ccnc2c1
pKi [14]: 5.80
Activity (Heart): Non-toxic
inhibition in vivo at 30 mg/kg (Mus musculus [22]): > 50%
ED50 (NIH3T3): 3.3 mg/kg
ED90 (NIH3T3): 22 mg/kg
Activity (Mus musculus [23]): Non-toxic

pIC50 (Cytochrome P450 3A4 [2]): < 4.30
pIC50 (Cytochrome P450 3A4 [3]): 4.80
Structure (SMILES): COc1cnc2c(NCc3nnc4ccc(-c5cc(F)c(F)c(F)c5)nn34)ccnc2c1

pIC50 (Cytochrome P450 3A4 [2]): 4.85
pIC50 (Cytochrome P450 3A4 [3]): 5.41
Structure (SMILES): COc1ccc2c(O[C@@H](C)c3nnc4ccc(-c5ccccc5)nn34)ccnc2c1

pIC50 (Cytochrome P450 3A4 [2]): 4.74
pIC50 (Cytochrome P450 3A4 [3]): 5.05
Structure (SMILES): COc1ccc2c(O[C@H](C)c3nnc4ccc(-c5ccccc5)nn34)ccnc2c1

pIC50 (Cytochrome P450 3A4 [2]): < 4.30
pIC50 (Cytochrome P450 3A4 [3]): 5.19
Structure (SMILES): COc1ccc2c(OCc3nnc4ccc(-c5ccc(F)c(F)c5)nn34)ccnc2c1

pIC50 (Cytochrome P450 3A4 [2]): < 4.30
pIC50 (Cytochrome P450 3A4 [3]): 5.08
Structure (SMILES): COc1ccc2c(OCc3nnc4ccc(-c5cc(F)cc(F)c5)nn34)ccnc2c1

pIC50 (Cytochrome P450 3A4 [2]): 4.77
pIC50 (Cytochrome P450 3A4 [3]): 5.32
Structure (SMILES): COc1ccc2c(OCc3nnc4ccc(-c5cc(C)ns5)nn34)ccnc2c1

pIC50 [1]: 8.30
pIC50 (Cytochrome P450 3A4 [2]): 4.54
pIC50 (Cytochrome P450 3A4 [3]): 5.70
Structure (SMILES): COc1ccc2c(OCc3nnc4ccc(-c5cc(F)c(F)c(F)c5)nn34)ccnc2c1
IC50 shift (CYP3A4): 14
